# Experimental data as given in PubChem BioAssay.
# Active and inactive are the calls of the source.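 The calls were made as follows, unless noted: active = inhibition above 20% together with a positive visual image hit; inconclusive = visual image hit but inhibition not above 20%; inactive = no visual image hit.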
# What was measured:
# [1] = inhibitors of TNFa-induced NFkB p65 translocation, primary screen, imaging, HUVEC, MLSMR starter and 10KST1 sets (AID 438); details: HUVEC TNFa-induced p65 nuclear translocation; cell count: measured here: nuclei count (cytotoxicity indicator), at 2.08 µM; inhibition: at 2 µM, stronger effect = higher value, 0% TNFa-plus-vehicle, 100% no-TNFa wells;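 also: compound added about 3h40 before a 20 min TNFalpha stimulation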;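 as to inhibition: signal is the nuclear over cytoplasmic p65 intensity ratio per well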
# [2] = reduction of polyQ htt aggregates in cells – imaging, exon1htt(103Q)mCFP cells, high-content imaging, primary screen (AID 483;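 active = visual image review flags a hit and inhibition of aggregation exceeds 20%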;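 also: compound exposure lasted 3 days before fixation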;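 as to nuclei count: percent of the per-plate median nuclei count of sample wells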); details: exon1htt(103Q)mCFP cell line, aggregate imaging, at 2 µM; inhibition of aggregation: stronger effect = higher value; nuclei count: measured here: cell count, toxicity
# [3] = endothelial E-selectin expression blockers – imaging, HUVEC, immunofluorescence, MLSMR starter and 10KST1 sets, primary screen (AID 487;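 active = visually confirmed hit in the image check and inhibition above 20%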;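 as to inhibition: signal is fraction of cell area covered by stained E-selectin grains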;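 as to nuclei count: 100% = median nuclei count of all wells on the same plate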); details: HUVEC TNFalpha-induced E-selectin immunofluorescence imaging, at 2 µM; inhibition: stronger effect = higher value; nuclei count: measured here: cell number, toxicity
# [4] = target: Voltage-gated potassium channel subunit beta-2 (Rattus norvegicus) (UniProt P62483); assay: inhibitors of rat Kvbeta2 reductase activity – biochemical, NADPH fluorescence, primary screen (AID 622;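 active = fluorescence slope higher than the sample average by over 3 SD, cut at about -0.22 in these data, passing the limit was not always enough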;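 also: slope of raw intensity against log time taken from 70 to 1610 s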); details: recombinant KvBeta, 4-cyanobenzaldehyde reduction, at 10 µM, stronger effect = higher value
# [5] = target: Voltage-gated potassium channel subunit beta-2 (Rattus norvegicus) (UniProt P62483); assay: enhancers of rat Kvbeta2 NADPH turnover – biochemical, NADPH fluorescence, primary screen (AID 623;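 active = NADPH fluorescence slope more negative than the mean of all samples by about 3 SD, 99.7% confidence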;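 also: fluorescence intensity change per second fitted from 20 to 320 s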); details: Recombinant KvBeta, NADPH fluorescence decrease slope, 10 min; at 10 µM; stronger effect = lower value
# [6] = target: Muscarinic acetylcholine receptor M4 (Homo sapiens) (UniProt P08173); assay: M4-linked GIRK flux change, two-sided – cell-based, HEK293 M4/GIRK, thallium flux, BTC-AM, M4 allosteric agonist project, primary screen (AID 625;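 active = fluorescence slope after compound addition differing from the mean of all tested samples at 99.7% confidence, mostly higher but some lower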;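 also: thallium influx through GIRK channels coupled to M4 in HEK293 cells with BTC-AM dye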); details: at 10 µM, actives lie on both sides
# Procedure, shortened: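 Material: HEK293 cells with M4 receptor and GIRK channels; Times: cells overnight at 37 °C, BTC-AM loading 1 h, reads 2 min total; Technique: kinetic BTC-AM fluorescence sampled at 1 Hz, 10 s pre-addition baseline; Read-out basis: slope over 15–24 s of trace normalized to starting intensity; Controls: carbachol positive, DMSO negative.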
# [7] = blockers of RIG-like receptor reporter activation – cell-based, Sendai virus stimulus, luciferase, 10K MLSCN set, TLR/RLR signaling modifier project, primary screen (AID 602276;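 active = inhibition at or above 50% at 10 µM; inactive = inhibition below 50%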;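 also: firefly luciferase from ISG56 promoter only with Renilla not read in this screen; 0% = Sendai virus plus DMSO and 100% = medium plus DMSO without virus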); details: HEK293 RL24 IRF3 luciferase reporter, at 10 µM, stronger effect = higher value
# [8] = TLR3 IRF3 reporter activation blockers – cell-based, poly I:C stimulus, luciferase, 10K MLSCN set, primary screen (AID 602277;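 active = inhibition of the reporter signal at or above 50%; inactive = inhibition below 50%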); details: HEK293-TLR3 RL24 IRF3 luciferase reporter, at 10 µM, stronger effect = higher value
# Chain of Muscarinic acetylcholine receptor M4 (Homo sapiens) (P08173 whole entry, looked up): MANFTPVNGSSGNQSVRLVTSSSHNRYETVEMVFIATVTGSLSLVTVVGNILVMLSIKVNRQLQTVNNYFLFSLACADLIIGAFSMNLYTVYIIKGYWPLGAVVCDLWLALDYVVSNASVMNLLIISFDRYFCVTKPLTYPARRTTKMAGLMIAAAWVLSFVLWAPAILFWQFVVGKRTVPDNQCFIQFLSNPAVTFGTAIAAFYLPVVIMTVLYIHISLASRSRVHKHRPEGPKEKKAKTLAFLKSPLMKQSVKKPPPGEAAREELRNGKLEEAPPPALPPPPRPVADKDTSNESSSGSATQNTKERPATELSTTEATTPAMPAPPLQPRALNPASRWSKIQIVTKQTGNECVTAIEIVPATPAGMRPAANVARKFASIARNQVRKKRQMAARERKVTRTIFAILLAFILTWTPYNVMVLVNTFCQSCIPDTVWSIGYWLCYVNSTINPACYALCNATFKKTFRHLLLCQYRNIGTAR
# Chain of Voltage-gated potassium channel subunit beta-2 (Rattus norvegicus) (P62483 whole entry, looked up): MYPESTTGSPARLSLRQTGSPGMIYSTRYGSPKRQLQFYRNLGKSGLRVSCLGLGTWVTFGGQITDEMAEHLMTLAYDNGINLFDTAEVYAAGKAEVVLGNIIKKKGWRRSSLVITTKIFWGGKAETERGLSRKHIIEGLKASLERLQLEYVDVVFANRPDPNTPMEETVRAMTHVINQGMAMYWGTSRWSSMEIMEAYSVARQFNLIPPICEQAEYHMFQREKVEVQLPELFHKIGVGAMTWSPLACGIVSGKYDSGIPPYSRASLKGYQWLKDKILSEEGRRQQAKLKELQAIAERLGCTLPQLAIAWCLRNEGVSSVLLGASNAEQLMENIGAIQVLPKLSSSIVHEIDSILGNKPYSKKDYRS
structure (smiles),measurement,setting,value
Cc1cnc(C(=O)Nc2ccc(N3CCOCC3)cc2)cn1,cell count,[1],392
same,inhibition,[1],3% (inactive)
same,inhibition of aggregation,[2],-7.7% (inactive)
same,nuclei count,[2],117%
same,inhibition,[3],4.5% (inactive)
same,nuclei count,[3],101%
same,fluorescence slope,[4],-0.524 (inactive)
same,NADPH fluorescence slope,[5],-2.8e-05 (inactive)
same,fluorescence slope,[6],0.00612 (inactive)
same,inhibition,[7],-19.8% (inactive)
same,inhibition,[8],-62% (inactive)
Cc1cc(=O)oc2ccc(OCC(=O)N3CCC(C)CC3)cc12,cell count,[1],400
same,inhibition,[1],-3.9% (inactive)
same,inhibition of aggregation,[2],-30.5% (inactive)
same,nuclei count,[2],103%
same,inhibition,[3],-41.1% (inactive)
same,nuclei count,[3],104%
same,fluorescence slope,[4],-0.567 (inactive)
same,NADPH fluorescence slope,[5],-4.1e-05 (inactive)
same,fluorescence slope,[6],0.00366 (inactive)
same,inhibition,[7],17.3% (inactive)
same,inhibition,[8],8.48% (inactive)
O=C(Cn1nnc(-c2cccs2)n1)OC1CCCCC1,cell count,[1],298
same,inhibition,[1],-4.7% (inactive)
same,inhibition of aggregation,[2],-0.1% (inactive)
same,nuclei count,[2],98.6%
same,inhibition,[3],-108% (inactive)
same,nuclei count,[3],108%
same,fluorescence slope,[4],-0.547 (inactive)
same,NADPH fluorescence slope,[5],-9.5e-06 (inactive)
same,fluorescence slope,[6],0.00395 (inactive)
same,inhibition,[7],11.6% (inactive)
same,inhibition,[8],5.67% (inactive)
c1ccc(-c2nnc(CN3CCC4(CC3)OCCO4)o2)cc1,cell count,[1],407
same,inhibition,[1],-6.8% (inactive)
same,inhibition of aggregation,[2],15.2% (inactive)
same,nuclei count,[2],70.5%
same,inhibition,[3],-27% (inactive)
same,nuclei count,[3],118%
same,fluorescence slope,[4],-0.596 (inactive)
same,NADPH fluorescence slope,[5],1.6e-05 (inactive)
same,fluorescence slope,[6],0.0059 (inactive)
same,inhibition,[7],8.62% (inactive)
same,inhibition,[8],10.2% (inactive)
Cc1cc(NCCN(C)C)n2nc(-c3cccs3)cc2n1,cell count,[1],597
same,inhibition,[1],7.8% (inactive)
same,inhibition of aggregation,[2],6.4% (inactive)
same,nuclei count,[2],102%
same,inhibition,[3],-69% (inactive)
same,nuclei count,[3],114%
same,fluorescence slope,[4],-0.335 (inactive)
same,NADPH fluorescence slope,[5],-6.9e-05 (inactive)
same,fluorescence slope,[6],0.00655 (inactive)
same,inhibition,[7],-3.67% (inactive)
same,inhibition,[8],1.86% (inactive)
CC1(C)Cc2noc(N)c2C(C)(C)N1OC(=O)c1ccccc1,cell count,[1],322
same,inhibition,[1],2.4% (inactive)
same,inhibition of aggregation,[2],1.8% (inactive)
same,nuclei count,[2],99%
same,inhibition,[3],-48.1% (inactive)
same,nuclei count,[3],126%
same,fluorescence slope,[4],-0.463 (inactive)
same,NADPH fluorescence slope,[5],1.8e-05 (inactive)
same,fluorescence slope,[6],0.00527 (inactive)
same,inhibition,[7],-2.74% (inactive)
same,inhibition,[8],5.08% (inactive)
CCc1cc(C)cc(OCCNC(=O)c2ncn[nH]2)c1,cell count,[1],473
same,inhibition,[1],3% (inactive)
same,inhibition of aggregation,[2],3.2% (inactive)
same,nuclei count,[2],93.5%
same,inhibition,[3],31.1% (inactive)
same,nuclei count,[3],88.4%
same,fluorescence slope,[4],-0.592 (inactive)
same,NADPH fluorescence slope,[5],-1.9e-06 (inactive)
same,fluorescence slope,[6],0.00585 (inactive)
same,inhibition,[7],12% (inactive)
same,inhibition,[8],18.1% (inactive)
O=S(=O)(c1ccc(Br)s1)N1CCCCC1,cell count,[1],479
same,inhibition,[1],-1.6% (inactive)
same,inhibition of aggregation,[2],-18.8% (inactive)
same,nuclei count,[2],100%
same,inhibition,[3],0.6% (inactive)
same,nuclei count,[3],106%
same,fluorescence slope,[4],-0.615 (inactive)
same,NADPH fluorescence slope,[5],4.4e-05 (inactive)
same,fluorescence slope,[6],0.00346 (inactive)
same,inhibition,[7],5.16% (inactive)
same,inhibition,[8],9.33% (inactive)
